According to PMC3390648 (The Journal of Biological Chemistry, 2012):

B1: Pol1-F1463A (protein)
chain: MSSKSEKLEKLRKLQAARNGTSIDDYEGDESDGDRIYDEIDEKEYRARKRQELLHDDFVVDDDGVGYVDRGVEEDWREVDNSSSDEDTGNLASKDSKRKKNIKREKDHQITDMLRTQHSKSTLLAHAKKSQKKSIPIDNFDDILGEFESGEVEKPNILLPSKLRENLNSSPTSEFKSSIKRVNGNDESSHDAGISKKVKIDPDSSTDKYLEIESSPLKLQSRKLRYANDVQDLLDDVENSPVVATKRQNVLQDTLLANPPSAQSLADEEDDEDSDEDIILKRRTMRSVTTTRRVNIDSRSNPSTSPFVTAPGTPIGIKGLTPSKSLQSNTDVATLAVNVKKEDVVDPETDTFQMFWLDYCEVNNTLILFGKVKLKDDNCVSAMVQINGLCRELFFLPREGKTPTDIHEEIIPLLMDKYGLDNIRAKPQKMKYSFELPDIPSESDYLKVLLPYQTPKSSRDTIPSDLSSDTFYHVFGGNSNIFESFVIQNRIMGPCWLDIKGADFNSIRNASHCAVEVSVDKPQNITPTTTKTMPNLRCLSLSIQTLMNPKENKQEIVSITLSAYRNISLDSPIPENIKPDDLCTLVRPPQSTSFPLGLAALAKQKLPGRVRLFNNEKAMLSCFCAMLKVEDPDVIIGHRLQNVYLDVLAHRMHDLNIPTFSSIGRRLRRTWPEKFGRGNSNMNHFFISDICSGRLICDIANEMGQSLTPKCQSWDLSEMYQVTCEKEHKPLDIDYQNPQYQNDVNSMTMALQENITNCMISAEVSYRIQLLTLTKQLTNLAGNAWAQTLGGTRAGRNEYILLHEFSRNGFIVPDKEGNRSRAQKQRQNEENADAPVNSKKAKYQGGLVFEPEKGLHKNYVLVMDFNSLYPSIIQEFNICFTTVDRNKEDIDELPSVPPSEVDQGVLPRLLANLVDRRREVKKVMKTETDPHKRVQCDIRQQALKLTANSMYGCLGYVNSRFYAKPLAMLVTNKGREILMNTRQLAESMNLLVVYGDTDSVMIDTGCDNYADAIKIGLGFKRLVNERYRLLEIDIDNVFKKLLLHAKKKYAALTVNLDKNGNGTTVLEVKGLDMKRREFCPLSRDVSIHVLNTILSDKDPEEALQEVYDYLEDIRIKVETNNIRIDKYKINMKLSKDPKAYPGGKNMPAVQVALRMRKAGRVVKAGSVITFVITKQDEIDNAADTPALSVAERAHALNEVMIKSNNLIPDPQYYLEKQIFAPVERLLERIDSFNVVRLSEALGLDSKKYFRREGGNNNGEDINNLQPLETTITDVERFKDTVTLELSCPSCDKRFPFGGIVSSNYYRVSYNGLQCKHCEQLFTPLQLTSQIEHSIRAHISLYYAGWLQCDDSTCGIVTRQVSVFGKRCLNDGCTGVMRYKYSDKQLYNQLLYFDSLFDCEKNKKQELKPIYLPDDLDYPKEQLTESSIKALTEQNRELMETGRSVVQKYLNDCGRRYVDMTSIADFMLN
modifications: left off: 9MYC, end not stated, kept
B2: Pol1 1–1452: Pol1 allele with the sequence encoding the last 16 amino acids removed (protein)
chain: MSSKSEKLEKLRKLQAARNGTSIDDYEGDESDGDRIYDEIDEKEYRARKRQELLHDDFVVDDDGVGYVDRGVEEDWREVDNSSSDEDTGNLASKDSKRKKNIKREKDHQITDMLRTQHSKSTLLAHAKKSQKKSIPIDNFDDILGEFESGEVEKPNILLPSKLRENLNSSPTSEFKSSIKRVNGNDESSHDAGISKKVKIDPDSSTDKYLEIESSPLKLQSRKLRYANDVQDLLDDVENSPVVATKRQNVLQDTLLANPPSAQSLADEEDDEDSDEDIILKRRTMRSVTTTRRVNIDSRSNPSTSPFVTAPGTPIGIKGLTPSKSLQSNTDVATLAVNVKKEDVVDPETDTFQMFWLDYCEVNNTLILFGKVKLKDDNCVSAMVQINGLCRELFFLPREGKTPTDIHEEIIPLLMDKYGLDNIRAKPQKMKYSFELPDIPSESDYLKVLLPYQTPKSSRDTIPSDLSSDTFYHVFGGNSNIFESFVIQNRIMGPCWLDIKGADFNSIRNASHCAVEVSVDKPQNITPTTTKTMPNLRCLSLSIQTLMNPKENKQEIVSITLSAYRNISLDSPIPENIKPDDLCTLVRPPQSTSFPLGLAALAKQKLPGRVRLFNNEKAMLSCFCAMLKVEDPDVIIGHRLQNVYLDVLAHRMHDLNIPTFSSIGRRLRRTWPEKFGRGNSNMNHFFISDICSGRLICDIANEMGQSLTPKCQSWDLSEMYQVTCEKEHKPLDIDYQNPQYQNDVNSMTMALQENITNCMISAEVSYRIQLLTLTKQLTNLAGNAWAQTLGGTRAGRNEYILLHEFSRNGFIVPDKEGNRSRAQKQRQNEENADAPVNSKKAKYQGGLVFEPEKGLHKNYVLVMDFNSLYPSIIQEFNICFTTVDRNKEDIDELPSVPPSEVDQGVLPRLLANLVDRRREVKKVMKTETDPHKRVQCDIRQQALKLTANSMYGCLGYVNSRFYAKPLAMLVTNKGREILMNTRQLAESMNLLVVYGDTDSVMIDTGCDNYADAIKIGLGFKRLVNERYRLLEIDIDNVFKKLLLHAKKKYAALTVNLDKNGNGTTVLEVKGLDMKRREFCPLSRDVSIHVLNTILSDKDPEEALQEVYDYLEDIRIKVETNNIRIDKYKINMKLSKDPKAYPGGKNMPAVQVALRMRKAGRVVKAGSVITFVITKQDEIDNAADTPALSVAERAHALNEVMIKSNNLIPDPQYYLEKQIFAPVERLLERIDSFNVVRLSEALGLDSKKYFRREGGNNNGEDINNLQPLETTITDVERFKDTVTLELSCPSCDKRFPFGGIVSSNYYRVSYNGLQCKHCEQLFTPLQLTSQIEHSIRAHISLYYAGWLQCDDSTCGIVTRQVSVFGKRCLNDGCTGVMRYKYSDKQLYNQLLYFDSLFDCEKNKKQELKPIYLPDDLDYPKEQLTESSIKALTEQNRELMETGRSVVQKYLNDC
modifications: left off: 9MYC, end not stated, kept
B3: truncated protein: recombinant form of human pol α with the last 67 amino acids removed (protein, UniProt P09884 1-1395, looked up, fragment)
chain: MAPVHGDDSLSDSGSFVSSRARREKKSKKGRQEALERLKKAKAGEKYKYEVEDFTGVYEEVDEEQYSKLVQARQDDDWIVDDDGIGYVEDGREIFDDDLEDDALDADEKGKDGKARNKDKRNVKKLAVTKPNNIKSMFIACAGKKTADKAVDLSKDGLLGDILQDLNTETPQITPPPVMILKKKRSIGASPNPFSVHTATAVPSGKIASPVSRKEPPLTPVPLKRAEFAGDDVQVESTEEEQESGAMEFEDGDFDEPMEVEEVDLEPMAAKAWDKESEPAEEVKQEADSGKGTVSYLGSFLPDVSCWDIDQEGDSSFSVQEVQVDSSHLPLVKGADEEQVFHFYWLDAYEDQYNQPGVVFLFGKVWIESAETHVSCCVMVKNIERTLYFLPREMKIDLNTGKETGTPISMKDVYEEFDEKIATKYKIMKFKSKPVEKNYAFEIPDVPEKSEYLEVKYSAEMPQLPQDLKGETFSHVFGTNTSSLELFLMNRKIKGPCWLEVKSPQLLNQPVSWCKVEAMALKPDLVNVIKDVSPPPLVVMAFSMKTMQNAKNHQNEIIAMAALVHHSFALDKAAPKPPFQSHFCVVSKPKDCIFPYAFKEVIEKKNVKVEVAATERTLLGFFLAKVHKIDPDIIVGHNIYGFELEVLLQRINVCKAPHWSKIGRLKRSNMPKLGGRSGFGERNATCGRMICDVEISAKELIRCKSYHLSELVQQILKTERVVIPMENIQNMYSESSQLLYLLEHTWKDAKFILQIMCELNVLPLALQITNIAGNIMSRTLMGGRSERNEFLLLHAFYENNYIVPDKQIFRKPQQKLGDEDEEIDGDTNKYKKGRKKAAYAGGLVLDPKVGFYDKFILLLDFNSLYPSIIQEFNICFTTVQRVASEAQKVTEDGEQEQIPELPDPSLEMGILPREIRKLVERRKQVKQLMKQQDLNPDLILQYDIRQKALKLTANSMYGCLGFSYSRFYAKPLAALVTYKGREILMHTKEMVQKMNLEVIYGDTDSIMINTNSTNLEEVFKLGNKVKSEVNKLYKLLEIDIDGVFKSLLLLKKKKYAALVVEPTSDGNYVTKQELKGLDIVRRDWCDLAKDTGNFVIGQILSDQSRDTIVENIQKRLIEIGENVLNGSVPVSQFEINKALTKDPQDYPDKKSLPHVHVALWINSQGGRKVKAGDTVSYVICQDGSNLTASQRAYAPEQLQKQDNLTIDTQYYLAQQIHPVVARICEPIDGIDAVLIATWLGLDPTQFRVHHYHKDEENDALLGGPAQLTDEEKYRDCERFKCPCPTCGTENIYDNVFDGSGTDMEPSLYRCSNIDCKASPLTFTVQLSNKLIMDIRRFIKKYYDGWLICEEPTCRNRTRHLPLQFSRTGPLCPACMKATLQPEYSDKSLYTQLCFY

Legend:
primase [1] = assay: Immunoprecipitation and immunoblotting, primase; format: cell-based, Saccharomyces cerevisiae; conditions: diploid yeast, anti-HA beads, immunoblotting
[2] = tested on: other replisome components; assay: Immunoprecipitation and immunoblotting, replisome components; format: cell-based, Saccharomyces cerevisiae; conditions: diploid yeast, anti-HA beads, native cell extracts, immunoblotting; relative to wild-type Pol1
Pol12 = assay: Immunoprecipitation and immunoblotting, Pol12; format: cell-based, Saccharomyces cerevisiae; conditions: diploid yeast, anti-HA beads, native cell extracts, immunoblotting
primase [3] = assay: Immunoprecipitation from yeast extracts and mass spectrometry, primase; format: cell-based, Saccharomyces cerevisiae; conditions: diploid yeast, anti-Myc beads, spectral counts
Summary of the method: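 Asynchronous diploid cultures were grown in YPD. Extracts were made from 250 ml of mid-log cells (2.5 × 10^9) with 100 mM potassium acetate. DNA was digested with 800 units of Benzonase for 30 min at 4 °C before capture on 9E10 magnetic beads. Each sample was run 1 cm into an SDS gel, cut into 10 bands, trypsin-digested and analysed by mass spectrometry.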

B subunit Pol12 = assay: Immunoprecipitation from yeast extracts and mass spectrometry, B subunit; format: cell-based, Saccharomyces cerevisiae; conditions: diploid yeast, anti-Myc beads, spectral counts
Summary of the method: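 Diploid strains grown asynchronously in YPD (1% yeast extract, 2% peptone, 40 μg/ml adenine, 2% glucose). Extracts made from 250 ml mid-log culture (2.5 × 10^9 cells) with 100 mM potassium acetate, then Benzonase-digested (800 units, 30 min, 4 °C). Tagged protein immunoprecipitated on anti-Myc (9E10) magnetic beads. Eluate run 1 cm into SDS gel, cut into 10 bands, trypsin-digested, and analysed by mass spectrometry.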

[4] = tested on: S phase checkpoint pathway (Mec1); assay: Dependence of viability on S phase checkpoint; format: cell-based, Saccharomyces cerevisiae
yeast cells = assay: Tetrad analysis, colony formation and growth of yeast cells; format: cell-based, Saccharomyces cerevisiae; conditions: tetrad analysis of meiotic progeny of heterozygous diploid, rich medium YPD
Summary of the method: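 Heterozygous diploids, each carrying one wild-type POL1 copy and one mutant pol1 allele (C-terminal truncation or point mutant), were sporulated. Meiotic progeny were scored by tetrad analysis for germination and colony growth. Medium was rich YPD: 1% yeast extract, 2% peptone, 40 μg/ml adenine, 2% glucose as sole carbon source.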

B subunit = conditions: last 67 amino acids of recombinant human pol α removed; cited from earlier work

Row | Molecule | interaction with primase, native cell extracts (primase [1]; native extracts) | interaction with primase, formaldehyde-treated cells (primase [1]; cells treated with 1% formaldehyde, 25 min, 24 °C) | co-purification with other replisome components [2] | association with Pol12 (Pol12) | co-purification with primase (primase [3]) | association with B subunit Pol12 (B subunit Pol12) | dependence for survival on checkpoint kinases ([4]; Mec1 and Rad53, data not shown) | survival in combination with mec1Δ ([4]; pol1-F1463A combined with mec1Δ (SML1 deleted)) | dependence of viability on checkpoint kinase ([4]; sml1Δ mec1Δ background) | colony formation / viability and growth (yeast cells) | interaction with the B subunit (B subunit)
1 | B1 | neither of the mutated forms interacted with primase | neither of the mutated forms interacted with primase | slightly weaker than for wild-type Pol1 | all associated equally well with Pol12 | neither of the mutated alleles of Pol1 co-purified with primase | as efficiently as wild-type Pol1 | dependence for survival on the checkpoint kinases Mec1 and Rad53 | die after a couple of rounds of cell division | completely dependent upon the Mec1 checkpoint kinase | – | –
2 | B2 | – | – | – | all associated equally well with Pol12 | – | as efficiently as wild-type Pol1 | – | – | – | not able to form colonies | –
3 | B3 | – | – | – | – | – | – | – | – | – | – | abolished interaction with the B subunit
